Data taken from ChEMBL document CHEMBL4613248, “Twelfth-Position Deuteration of Nevirapine Reduces 12-Hydroxy-Nevirapine Formation and Nevirapine-Induced Hepatocyte Death” (J Med Chem, 2020).

Tests used:
[1] = Drug metabolism in C57BL/6J mouse primary hepatocytes assessed as Cytochrome P450-mediated formation of 3-OHD3NVP at 10 uM incubated for 24 hrs by uHPLC-MS analysis; type: ADME, cell-based
Method in brief: (§1)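 Fresh hepatocytes from male C57BL/6J mice (8–13 weeks), adhered overnight, then 10 μM substrate or vehicle (0.1% DMSO) for 24 h. Medium extracted with acetonitrile (50% final), dried, reconstituted in methanol; uHPLC-Orbitrap targeted SIM plus PRM (monooxygenated metabolites) or high-resolution ions (O-glucuronides, 459.1510/462.1700 ±5 ppm); four experimental replicates.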

Cytochrome P450 1A1 = target: T1, Cytochrome P450 1A1 (Homo sapiens, UniProt P04798); test: Drug metabolism assessed as human CYP1A1-mediated formation of 12-OHNVP at 10 uM pre-incubated for 30 mins followed by addition of NADPH regenerating reagents by uHPLC-MS analysis; type: ADME; details: recombinant enzyme
T1 sequence (P04798 whole entry): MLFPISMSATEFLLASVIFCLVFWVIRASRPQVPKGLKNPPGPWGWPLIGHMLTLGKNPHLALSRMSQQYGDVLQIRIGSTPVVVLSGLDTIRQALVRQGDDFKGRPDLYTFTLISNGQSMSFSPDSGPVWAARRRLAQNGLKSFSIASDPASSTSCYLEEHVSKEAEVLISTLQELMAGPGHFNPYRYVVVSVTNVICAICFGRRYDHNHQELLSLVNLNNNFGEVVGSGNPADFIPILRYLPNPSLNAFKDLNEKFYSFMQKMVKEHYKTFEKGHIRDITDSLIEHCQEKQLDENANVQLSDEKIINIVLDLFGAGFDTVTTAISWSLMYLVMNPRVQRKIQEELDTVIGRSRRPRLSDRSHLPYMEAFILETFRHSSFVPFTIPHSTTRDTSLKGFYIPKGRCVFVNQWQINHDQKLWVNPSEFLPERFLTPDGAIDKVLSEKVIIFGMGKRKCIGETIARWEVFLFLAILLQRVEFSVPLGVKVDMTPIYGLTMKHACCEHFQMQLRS
Method in brief: (§2)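 Insect-cell microsomes with single cDNA-expressed human P450 (100 nM) in 0.1 M potassium phosphate; 10 μM substrate prewarmed 5 min at 37 °C with NADPH-regenerating system, reaction started by adding microsomes; 30 min at 37 °C, 0.1% DMSO. Stopped, dried, reconstituted in methanol; triple-quadrupole SRM (12-OH 283.1→223.0, 2-OH 283.1→160.9, 3-OH 283.1→241.9), peak height; three replicates, mean ± SD.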

Hepatocyte [2] = test: Induction of change in 5-Mar protein expression in C57BL/6J mouse primary hepatocytes at 400 uM incubated for 8 hrs by relative-quantitation label-free proteomics analysis relative to NVP; type: cell-based
Method in brief: (§3)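 Fresh primary hepatocytes from male C57BL/6J mice aged 8–13 weeks, adhered overnight, then given fresh medium containing compound (400 μM), NVP (400 μM) or vehicle (0.2% DMSO) for 8 h. Lysate reduced (DTT) and alkylated (iodoacetamide), acetone-precipitated and digested with trypsin. Label-free Top10 nanoLC-MS with precursor ion area quantitation; unpaired t test P values, Cohen's d effect size.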

Cytochrome P450 2D6 = Cytochrome P450 2D6 (Homo sapiens, UniProt P10635); test: Drug metabolism assessed as human CYP2D6-mediated formation of 12-OHNVP at 10 uM pre-incubated for 30 mins followed by addition of NADPH regenerating reagents by uHPLC-MS analysis; type: ADME; details: recombinant enzyme; method in brief: as §2
Hepatocyte [3] = test: Induction of change in SHMT2 protein expression in human primary hepatocytes at 10 uM incubated for 48 hrs by relative-quantitation label-free proteomics analysis relative to NVP; type: cell-based
Method in brief: as §3, with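 “Cryoplateable pooled human” for “Fresh primary”, “(10 mixed-sex donors per pool; three pools),” for “from male C57BL/6J mice aged 8–13 weeks,”, “(10” for “(400”, “(0.1%” for “(0.2%”, “48” for “8”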

Cytochrome P450 3A5 = Cytochrome P450 3A5 (Homo sapiens, UniProt P20815); test: Drug metabolism assessed as human CYP3A5-mediated formation of 12-OHNVP at 10 uM pre-incubated for 30 mins followed by addition of NADPH regenerating reagents by uHPLC-MS analysis; type: ADME; details: recombinant enzyme; method in brief: as §2
[4] = Drug metabolism in C57BL/6J mouse primary hepatocytes assessed as Cytochrome P450-mediated formation of 2-OHD3NVP at 10 uM incubated for 24 hrs by uHPLC-MS analysis; type: ADME, cell-based; method in brief: as §1
Hepatocyte [5] = test: Induction of change in Mrpl1 protein expression in C57BL/6J mouse primary hepatocytes at 400 uM incubated for 8 hrs by relative-quantitation label-free proteomics analysis relative to NVP; type: cell-based; method in brief: as §3
Hepatocyte [6] = test: Induction of change in CYB5A protein expression in human primary hepatocytes at 10 uM incubated for 48 hrs by relative-quantitation label-free proteomics analysis relative to NVP; type: cell-based
Method in brief: as §3, with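 “Cryoplateable pooled human” for “Fresh primary”, “(10 mixed-sex donors per pool; three pools),” for “from male C57BL/6J mice aged 8–13 weeks,”, “(10” for “(400”, “(0.1%” for “(0.2%”, “48” for “8”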

[7] = Drug metabolism in C57BL/6J mouse primary hepatocytes assessed as Cytochrome P450-mediated formation of 8-OHD3NVP at 10 uM incubated for 24 hrs by uHPLC-MS analysis; type: ADME, cell-based; method in brief: as §1
Hepatocyte [8] = test: Induction of change in Tf protein expression in C57BL/6J mouse primary hepatocytes at 400 uM incubated for 8 hrs by relative-quantitation label-free proteomics analysis relative to NVP; type: cell-based; method in brief: as §3
Cytochrome P450 2B6 [9] = target: T2, Cytochrome P450 2B6 (Homo sapiens, UniProt P20813); test: Drug metabolism assessed as human CYP2B6-mediated formation of 12-OHNVP at 10 uM pre-incubated for 30 mins followed by addition of NADPH regenerating reagents by uHPLC-MS analysis; type: ADME; details: recombinant enzyme; method in brief: as §2
T2 sequence (P20813 whole entry): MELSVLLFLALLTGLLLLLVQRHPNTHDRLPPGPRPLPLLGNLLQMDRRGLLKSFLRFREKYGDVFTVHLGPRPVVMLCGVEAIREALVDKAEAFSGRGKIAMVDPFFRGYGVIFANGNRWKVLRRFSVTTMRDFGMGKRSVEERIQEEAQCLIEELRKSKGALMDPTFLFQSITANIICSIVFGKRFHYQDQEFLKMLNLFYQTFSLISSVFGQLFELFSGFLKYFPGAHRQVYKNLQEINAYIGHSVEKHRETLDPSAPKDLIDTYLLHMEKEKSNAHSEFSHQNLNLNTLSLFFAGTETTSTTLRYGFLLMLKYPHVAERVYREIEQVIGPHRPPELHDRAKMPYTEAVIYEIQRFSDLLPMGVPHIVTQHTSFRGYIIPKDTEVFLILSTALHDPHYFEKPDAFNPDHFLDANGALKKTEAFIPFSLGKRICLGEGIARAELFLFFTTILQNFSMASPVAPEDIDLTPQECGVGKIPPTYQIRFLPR

Cytochrome P450 2B6 [10] = target: T2, Cytochrome P450 2B6; test: Drug metabolism assessed as human CYP2B6-mediated formation of 3-OHNVP at 10 uM pre-incubated for 30 mins followed by addition of NADPH regenerating reagents by uHPLC-MS analysis; type: ADME; details: recombinant enzyme; method in brief: as §2
[11] = Drug metabolism in C57BL/6J mouse primary hepatocytes assessed as O-GlucNVP metabolite formation at 10 uM incubated for 24 hrs by uHPLC-MS analysis; type: ADME, cell-based, Hepatocyte; method in brief: as §1

Chain of Cytochrome P450 3A5 (P20815 whole entry): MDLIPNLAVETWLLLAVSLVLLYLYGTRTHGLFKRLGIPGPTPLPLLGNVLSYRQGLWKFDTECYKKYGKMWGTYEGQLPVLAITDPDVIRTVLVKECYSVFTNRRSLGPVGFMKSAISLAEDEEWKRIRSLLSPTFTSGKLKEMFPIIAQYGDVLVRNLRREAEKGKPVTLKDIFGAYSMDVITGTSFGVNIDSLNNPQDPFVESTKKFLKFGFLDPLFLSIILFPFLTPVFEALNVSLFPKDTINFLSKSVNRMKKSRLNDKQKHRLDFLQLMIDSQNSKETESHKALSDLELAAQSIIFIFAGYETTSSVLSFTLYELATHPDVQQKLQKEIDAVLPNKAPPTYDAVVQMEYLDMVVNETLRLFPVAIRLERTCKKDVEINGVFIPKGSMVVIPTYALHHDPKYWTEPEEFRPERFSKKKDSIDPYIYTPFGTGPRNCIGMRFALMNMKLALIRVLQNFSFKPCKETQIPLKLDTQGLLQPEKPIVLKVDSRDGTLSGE
Chain of Cytochrome P450 2D6 (P10635 whole entry): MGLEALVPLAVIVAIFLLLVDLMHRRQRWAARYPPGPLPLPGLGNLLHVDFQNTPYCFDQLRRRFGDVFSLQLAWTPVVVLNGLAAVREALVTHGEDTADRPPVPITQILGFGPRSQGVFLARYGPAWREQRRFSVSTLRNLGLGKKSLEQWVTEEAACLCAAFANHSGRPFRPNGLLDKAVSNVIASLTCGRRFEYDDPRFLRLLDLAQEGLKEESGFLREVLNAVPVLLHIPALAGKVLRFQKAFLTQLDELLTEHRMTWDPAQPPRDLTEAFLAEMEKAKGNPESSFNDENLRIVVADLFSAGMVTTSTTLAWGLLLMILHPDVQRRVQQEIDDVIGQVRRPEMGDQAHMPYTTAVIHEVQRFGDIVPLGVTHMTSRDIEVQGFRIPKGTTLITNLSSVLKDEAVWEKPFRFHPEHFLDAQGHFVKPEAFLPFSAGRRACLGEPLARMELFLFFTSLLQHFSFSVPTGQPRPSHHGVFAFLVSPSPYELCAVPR

[2H]C([2H])([2H])c1ccnc2c1NC(=O)c1cccnc1N2C1CC1
Drug metabolism [1]: Metabolite_Detected
Drug metabolism (Cytochrome P450 1A1): Metabolite_Detected
fold change (FC) (Hepatocyte [2]): -2.14
Drug metabolism (Cytochrome P450 2D6): Metabolite_Detected
fold change (FC) (Hepatocyte [3]): -1.28
Drug metabolism (Cytochrome P450 3A5): Metabolite_Notdetected
Drug metabolism [4]: Metabolite_Detected
fold change (FC) (Hepatocyte [5]): -1.87
fold change (FC) (Hepatocyte [6]): -1.5
Drug metabolism [7]: Metabolite_Notdetected
fold change (FC) (Hepatocyte [8]): -1.52
Drug metabolism (Cytochrome P450 2B6 [9]): Metabolite_Detected
Drug metabolism (Cytochrome P450 2B6 [10]): Metabolite_Detected
Drug metabolism [11]: Metabolite_Detected
